ChEMBL document CHEMBL3864175, “Sulfonamides as Selective NaV1.7 Inhibitors: Optimizing Potency and Pharmacokinetics to Enable in Vivo Target Engagement” (ACS Med Chem Lett, 2016)
pIC50: −log10 of the molar value.

Tests used:
[1] = Drug excretion in bile duct cannulated Sprague-Dawley rat urine assessed as parent compound at 1 mg/kg, iv administered through catheter measured up to 24 hrs by LC-MS/MS analysis; format: ADME, organism-based; conditions: read-out: Drug excretion
[2] = target: Sodium channel protein type 5 subunit alpha (Homo sapiens, UniProt Q14524); assay: Inhibition of 20% inactivated human Nav1.5 expressed in HEK293 cells assessed as inhibition of peak inward current by whole cell patch clamp method; format: cell-based
Sodium channel protein type 5 subunit alpha, sequence (Q14524 whole entry): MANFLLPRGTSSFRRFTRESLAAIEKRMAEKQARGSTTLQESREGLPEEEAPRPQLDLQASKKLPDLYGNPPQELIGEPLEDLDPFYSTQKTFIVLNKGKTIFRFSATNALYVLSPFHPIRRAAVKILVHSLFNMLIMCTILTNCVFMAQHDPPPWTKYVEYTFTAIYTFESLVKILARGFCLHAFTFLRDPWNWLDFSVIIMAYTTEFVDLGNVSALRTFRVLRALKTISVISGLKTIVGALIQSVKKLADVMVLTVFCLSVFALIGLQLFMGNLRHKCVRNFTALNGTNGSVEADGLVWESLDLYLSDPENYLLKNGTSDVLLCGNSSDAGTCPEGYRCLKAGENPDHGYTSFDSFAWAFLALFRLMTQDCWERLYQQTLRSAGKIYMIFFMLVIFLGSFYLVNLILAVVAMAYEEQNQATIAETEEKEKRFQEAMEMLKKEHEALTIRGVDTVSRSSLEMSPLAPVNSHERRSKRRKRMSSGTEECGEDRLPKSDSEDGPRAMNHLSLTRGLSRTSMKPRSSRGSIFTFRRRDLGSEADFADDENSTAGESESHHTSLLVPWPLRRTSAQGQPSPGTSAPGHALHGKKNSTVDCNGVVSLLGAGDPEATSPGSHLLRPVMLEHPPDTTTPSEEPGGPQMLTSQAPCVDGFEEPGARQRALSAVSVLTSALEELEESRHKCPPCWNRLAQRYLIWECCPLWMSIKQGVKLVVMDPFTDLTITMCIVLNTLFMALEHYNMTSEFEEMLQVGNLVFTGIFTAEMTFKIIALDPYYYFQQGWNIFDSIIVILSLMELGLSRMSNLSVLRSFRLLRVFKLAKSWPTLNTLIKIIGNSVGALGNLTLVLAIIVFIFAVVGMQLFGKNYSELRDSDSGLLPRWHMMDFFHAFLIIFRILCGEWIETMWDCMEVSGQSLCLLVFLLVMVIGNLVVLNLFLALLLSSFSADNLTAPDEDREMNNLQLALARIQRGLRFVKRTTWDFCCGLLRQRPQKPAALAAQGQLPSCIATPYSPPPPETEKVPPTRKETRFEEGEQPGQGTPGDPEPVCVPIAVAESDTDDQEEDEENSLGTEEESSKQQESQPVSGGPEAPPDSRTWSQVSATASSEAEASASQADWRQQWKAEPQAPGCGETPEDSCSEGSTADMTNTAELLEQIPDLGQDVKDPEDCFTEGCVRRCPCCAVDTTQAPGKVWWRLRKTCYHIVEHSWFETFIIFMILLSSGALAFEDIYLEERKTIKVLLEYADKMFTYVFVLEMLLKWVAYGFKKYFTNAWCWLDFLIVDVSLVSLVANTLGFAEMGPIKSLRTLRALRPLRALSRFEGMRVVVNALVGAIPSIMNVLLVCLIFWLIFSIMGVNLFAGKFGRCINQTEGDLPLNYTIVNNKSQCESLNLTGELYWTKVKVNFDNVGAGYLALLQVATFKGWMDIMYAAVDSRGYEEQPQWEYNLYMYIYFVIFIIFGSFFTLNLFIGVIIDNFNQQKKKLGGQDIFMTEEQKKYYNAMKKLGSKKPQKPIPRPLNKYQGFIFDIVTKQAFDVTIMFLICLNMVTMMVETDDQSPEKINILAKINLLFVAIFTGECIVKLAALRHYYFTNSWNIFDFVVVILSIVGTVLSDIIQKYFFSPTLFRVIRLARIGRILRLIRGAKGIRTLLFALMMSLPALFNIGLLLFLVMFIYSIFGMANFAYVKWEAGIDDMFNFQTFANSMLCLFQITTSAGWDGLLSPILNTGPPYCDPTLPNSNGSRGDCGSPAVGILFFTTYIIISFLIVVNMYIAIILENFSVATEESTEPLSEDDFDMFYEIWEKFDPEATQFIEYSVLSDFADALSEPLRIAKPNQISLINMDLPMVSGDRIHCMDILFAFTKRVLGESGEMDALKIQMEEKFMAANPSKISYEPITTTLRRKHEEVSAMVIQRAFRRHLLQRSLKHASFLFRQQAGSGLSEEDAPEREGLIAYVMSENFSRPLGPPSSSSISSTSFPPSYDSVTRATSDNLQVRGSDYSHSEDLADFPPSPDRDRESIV

[3] = Unbound plasma concentration in histamine induced C57BL/6 mouse model of scratching at 20 mg/kg, po pretreated for 120 mins followed by histamine-challenge measured after 30 mins; format: ADME, organism-based; conditions: in vivo, 0.5 h
Procedure, shortened: (§1)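 Male C57BL/6 mice dosed orally 120 min before intradermal histamine. Scratching bouts counted over 30 min and compared with vehicle by one-way ANOVA with Dunnett's test. Total and unbound plasma levels taken 30 min after histamine.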

[4] = target: Sodium channel protein type 9 subunit alpha (Mus musculus, UniProt Q62205); assay: Inhibition of 20% inactivated mouse Nav1.7 expressed in HEK293 cells assessed as inhibition of sodium current measured for 3 to 5 mins by whole cell voltage clamp method; format: cell-based
Sodium channel protein type 9 subunit alpha (Mus musculus, UniProt Q62205), sequence (Q62205 whole entry): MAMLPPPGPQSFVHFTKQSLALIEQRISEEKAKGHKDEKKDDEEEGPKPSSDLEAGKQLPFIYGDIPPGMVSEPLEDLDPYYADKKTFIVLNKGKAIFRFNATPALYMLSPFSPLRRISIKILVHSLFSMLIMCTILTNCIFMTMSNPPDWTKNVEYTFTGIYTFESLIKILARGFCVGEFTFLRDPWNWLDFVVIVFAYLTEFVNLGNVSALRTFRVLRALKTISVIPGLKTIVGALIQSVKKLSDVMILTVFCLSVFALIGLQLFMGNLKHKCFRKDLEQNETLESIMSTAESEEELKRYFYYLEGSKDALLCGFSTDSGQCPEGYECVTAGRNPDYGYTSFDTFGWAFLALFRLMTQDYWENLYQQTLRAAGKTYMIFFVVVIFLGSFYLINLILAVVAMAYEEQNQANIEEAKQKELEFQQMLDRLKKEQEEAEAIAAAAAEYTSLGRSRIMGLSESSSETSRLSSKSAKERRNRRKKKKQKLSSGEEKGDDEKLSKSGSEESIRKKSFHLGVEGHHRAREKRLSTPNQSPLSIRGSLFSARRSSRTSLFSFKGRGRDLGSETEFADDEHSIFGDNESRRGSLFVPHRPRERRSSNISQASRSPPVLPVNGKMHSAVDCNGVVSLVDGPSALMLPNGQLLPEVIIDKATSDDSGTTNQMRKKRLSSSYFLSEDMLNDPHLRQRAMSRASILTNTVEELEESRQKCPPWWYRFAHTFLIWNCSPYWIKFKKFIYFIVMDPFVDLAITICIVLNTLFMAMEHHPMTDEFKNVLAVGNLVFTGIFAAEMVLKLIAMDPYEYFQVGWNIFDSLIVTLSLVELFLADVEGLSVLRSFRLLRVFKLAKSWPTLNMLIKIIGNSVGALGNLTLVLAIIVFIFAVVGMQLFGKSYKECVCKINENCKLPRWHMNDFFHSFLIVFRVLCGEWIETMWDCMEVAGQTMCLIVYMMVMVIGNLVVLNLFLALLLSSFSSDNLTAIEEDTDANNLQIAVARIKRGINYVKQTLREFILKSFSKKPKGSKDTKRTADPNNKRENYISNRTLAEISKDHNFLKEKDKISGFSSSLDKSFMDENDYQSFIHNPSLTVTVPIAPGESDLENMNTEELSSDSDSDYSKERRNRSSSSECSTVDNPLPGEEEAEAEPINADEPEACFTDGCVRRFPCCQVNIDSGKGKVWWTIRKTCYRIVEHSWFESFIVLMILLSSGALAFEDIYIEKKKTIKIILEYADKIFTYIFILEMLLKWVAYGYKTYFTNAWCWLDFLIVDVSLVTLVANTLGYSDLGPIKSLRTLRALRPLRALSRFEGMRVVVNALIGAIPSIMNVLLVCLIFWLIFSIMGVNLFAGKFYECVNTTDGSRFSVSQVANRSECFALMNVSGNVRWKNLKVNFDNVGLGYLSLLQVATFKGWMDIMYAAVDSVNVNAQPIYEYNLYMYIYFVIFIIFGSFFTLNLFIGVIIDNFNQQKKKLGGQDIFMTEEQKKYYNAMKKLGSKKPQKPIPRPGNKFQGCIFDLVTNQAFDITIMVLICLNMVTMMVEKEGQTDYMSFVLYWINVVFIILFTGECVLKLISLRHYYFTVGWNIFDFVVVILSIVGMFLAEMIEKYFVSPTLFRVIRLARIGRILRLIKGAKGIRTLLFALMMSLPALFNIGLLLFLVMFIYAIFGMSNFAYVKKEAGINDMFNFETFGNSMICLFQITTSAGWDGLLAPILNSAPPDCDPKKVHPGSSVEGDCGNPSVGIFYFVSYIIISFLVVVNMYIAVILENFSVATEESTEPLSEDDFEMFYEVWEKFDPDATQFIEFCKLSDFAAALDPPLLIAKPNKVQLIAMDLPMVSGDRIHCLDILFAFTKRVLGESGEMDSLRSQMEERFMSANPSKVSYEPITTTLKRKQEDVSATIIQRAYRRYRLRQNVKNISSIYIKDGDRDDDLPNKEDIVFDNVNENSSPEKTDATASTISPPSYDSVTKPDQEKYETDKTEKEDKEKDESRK
Procedure, shortened: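 Mouse NaV1.7 was stably transfected into HEK293 cells. Block was measured with cells depolarized to a voltage that gave 20% channel inactivation.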

[5] = target: Sodium channel protein type 9 subunit alpha (Homo sapiens, UniProt Q15858); assay: Inhibition of human Nav1.7 expressed in HEK293 cells assessed as inhibition of sodium current at holding potential of -60 mV measured for 3 to 5 mins by whole cell voltage clamp method; format: cell-based
[6] = Drug excretion in bile duct cannulated Sprague-Dawley rat feces assessed as parent compound at 1 mg/kg, iv administered through catheter measured up to 24 hrs by LC-MS/MS analysis; format: ADME, organism-based; conditions: faeces, read-out: Drug excretion
[7] = target: Sodium channel protein type 1 subunit alpha (Homo sapiens, UniProt P35498); assay: Inhibition of 20% inactivated human Nav1.1 expressed in HEK293 cells assessed as inhibition of peak inward current by whole cell patch clamp method; format: cell-based
[8] = target: Sodium channel protein type 10 subunit alpha (Homo sapiens, UniProt Q9Y5Y9); assay: Inhibition of 20% inactivated human Nav1.8 expressed in CHO cells assessed as inhibition of TTX-resistant current by whole cell patch clamp method; format: cell-based
[9] = Oral bioavailability in rat at 10 mg/kg by LC-MS/MS analysis; format: ADME, organism-based; conditions: in vivo
Procedure, shortened: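 Rats dosed orally at 10 mg/kg as a solution in 30% HPBCD/70% water, brought to pH 10 with KOH.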

[10] = Selectivity index, ratio of IC50 for human Nav1.5 expressed in HEK293 cells to IC50 for human Nav 1.7 expressed in HEK293 cells
[11] = Fraction unbound in dog plasma at 5 uM by LC-MS/MS analysis; format: ADME, cell-free, Canis lupus familiaris
[12] = Clearance in rat at 0.5 mg/kg, iv by LC-MS/MS analysis; format: ADME, organism-based; conditions: in vivo
Procedure, shortened: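 Male rats, n = 2 per group, dosed intravenously at 0.5 mg/kg as a solution in 100% DMSO. Unbound clearance is derived from total clearance.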

[13] = Total plasma concentration in histamine induced C57BL/6 mouse model of scratching at 20 mg/kg, po pretreated for 120 mins followed by histamine-challenge measured after 30 mins; format: ADME, organism-based; procedure, shortened: as §1
[14] = target: Sodium channel protein type 2 subunit alpha (Homo sapiens, UniProt Q99250); assay: Inhibition of 20% inactivated human Nav1.2 expressed in CHO cells assessed as inhibition of peak inward current by whole cell patch clamp method; format: cell-based
[15] = Apparent permeability in MDCK cells; format: ADME, cell-based, Canis lupus familiaris; conditions: dog
Procedure, shortened: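 Apparent permeability measured in parental MDCK cells.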

[16] = Volume of distribution at steady state in dog at 0.5 mg/kg, iv by LC-MS/MS analysis; format: ADME, organism-based, Canis lupus familiaris; conditions: in vivo
Procedure, shortened: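 Dogs dosed intravenously at 0.5 mg/kg in 30% HPBCD/70% water, brought to pH 10 with KOH.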

[17] = Inhibition of 20% inactivated dog Nav1.7 expressed in HEK293T cells assessed as inhibition of sodium current measured for 3 to 5 mins by whole cell voltage clamp method; format: cell-based; conditions: HEK-293T
Procedure, shortened: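 Electrophysiological block was measured with cells depolarized to a voltage that gave 20% channel inactivation, as opposed to a fully non-inactivated (closed) holding condition.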

COc1cc(C(F)(F)F)ccc1-c1ncnc2cc(S(=O)(=O)Nc3nccs3)ccc12
dose excreted at 24 h [1]: 0.02%
pIC50 [2]: 4.80
Cp(f) [3]: 0.76 µM
pIC50 [4]: 6.74
pIC50 [5]: 8.05
dose excreted at 24 h [6]: 0.6%
pIC50 [7]: 5.14
pIC50 [8]: < 4.52
bioavailability [9]: 100%
Ratio IC50 [10]: >100
fraction unbound at 5 µM [11]: 0.014
clearance [12]: 9 mL/min/kg
concentration at 0.5 h [13]: 22 µM
pIC50 [14]: 5.68
Papp [15]: 31 ×10⁻⁶ cm/s
Vd [16]: 0.31 L/kg
pIC50 [17]: 6.74
